The nature of assay [1]: Blockade of voltage-gated potassium channel assessed as inhibition of fast transient potassium current in Sprague-Dawley rat hippocampal neurons by whole cell voltage clamp method. Format: tissue-based. The settings on record: Hippocampus. In outline: (§1)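 CA1 pyramidal neurons were acutely dissociated from 5- to 9-day-old Sprague-Dawley rats (500 µm minislices, protease XXIII 3 mg/mL, 32 °C, 8 min). Whole-cell voltage clamp was run at 21-23 °C with KCl 140 mM pipettes and leak subtraction. Compound was applied externally by rapid solution changer across a concentration range. IA was read as peak amplitude and IK at 300 ms latency. IC50 came from concentration-response curve fitting.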

Assay [2] in a line: Blockade of voltage-gated potassium channel assessed by inhibition of delayed rectifier potassium current in Sprague-Dawley rat hippocampal neurons by whole cell voltage clamp method. Type of assay: tissue-based. The settings on record: Hippocampus. In outline: as §1
Assay [3] concerns Hippocampus. Nature of the assay: Inhibition of delayed rectifier potassium current in Sprague-Dawley rat hippocampal neurons at 10 uM. Format: functional, tissue-based. In a few lines:
(§2)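 IK was recorded by whole-cell voltage clamp (21-23 °C, 3-4 MΩ KCl-based pipettes) in dissociated CA1 pyramidal neurons from 5- to 9-day-old Sprague-Dawley rats. Compound was applied intracellularly at the stated concentration. IK amplitude was measured at 300 ms latency, normalized and followed over time after application. Values are mean ± SEM, n = 5.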

Assay [4] deals with Hippocampus. The assay is described as follows: Inhibition of delayed rectifier potassium current in Sprague-Dawley rat hippocampal neurons at 300 uM. Format: functional, tissue-based. In a few lines: as §2
The test system of assay [5] is Hippocampus. The assay is described as follows: Inhibition of fast transient potassium current in Sprague-Dawley rat hippocampal neurons at 100 uM by whole cell voltage clamp method. Format: functional. In a few lines: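 In the primary screen, 100 µM compound was dissolved in external solution and delivered by rapid solution changer to dissociated CA1 pyramidal neurons from 5- to 9-day-old Sprague-Dawley rats. Whole-cell voltage clamp was run at 21-23 °C, with series resistance compensated 75-85% and online leak subtraction. Fast transient K+ current (IA) was measured as peak amplitude.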

For another assay, the species on record is Rattus norvegicus. The assay is described as follows: Selectivity for inhibition of delayed rectifier potassium current over inhibition of fast transient potassium current at potassium channel in Sprague-Dawley rat hippocampal neurons. Type of assay: tissue-based. The settings on record: Hippocampus.
The subject of assay [6] is Hippocampus. The assay is described as follows: Inhibition of delayed rectifier potassium current in Sprague-Dawley rat hippocampal neurons at 30 uM. Type of assay: functional, tissue-based. In outline:
as §2

The subject of assay [7] is Hippocampus. Nature of the assay: Inhibition of delayed rectifier potassium current in Sprague-Dawley rat hippocampal neurons at 100 uM. Format: functional, tissue-based. In outline: as §2
Assay [8] has as its system Hippocampus. Nature of the assay: Inhibition of delayed rectifier potassium current in Sprague-Dawley rat hippocampal neurons at 1 mM. Format: functional, tissue-based. In a few lines:
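CA1 pyramidal neurons acutely dissociated from 5- to 9-day-old Sprague-Dawley rats (protease XXIII 3 mg/mL, 32 °C, 8 min). Whole-cell voltage clamp at 21-23 °C, 3-4 MΩ electrodes with KCl pipet solution, 75-85% series-resistance compensation, online leak subtraction. Compound dissolved in external solution and delivered by rapid solution changer. IK amplitude read at 300 ms latency.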

The record followed here is ChEMBL document CHEMBL1139222, “Discovering potassium channel blockers from synthetic compound database by using structure-based virtual screening in conjunction with electrophysiological assay” (J Med Chem, 2007).

Active and inactive are the calls of the source. The calls are words filed in the database; no cut-off is given here.

Usually IC50 stands for the concentration that inhibits the measured activity by half. In general, inhibition refers to the change of the read-out against control, counted positive when it falls. High values mean a strong effect, low ones a weak effect.

With `Cc1ccc(S(=O)(=O)NCCOCCOCCOCCNS(=O)(=O)c2ccc(C)cc2)cc1`, the figures for the IC50 in assay [1] and in [2] were 28 µM and 2.1 µM, respectively. Moreover, the outcome in the assay on Hippocampus [3] and in the assay on Hippocampus [4] was inactive. Further, the inhibition at 100 µM in the assay on Hippocampus [5] turned out to be 63%. For the same molecule, in the assay listed under Rattus norvegicus, the Ratio IC50 is 13.3.

In the case of `NCCNS(=O)(=O)c1cccc2c(Cl)cccc12`, the half-inhibitory concentration (IC50) in assay [1] was 124 µM; in assay [2], 18 µM. Moreover, in the assay on Hippocampus [6], the result was inactive. In the assay with Hippocampus [5], this molecule showed an inhibition at 100 µM of 27%. The Ratio IC50 in the assay filed under Rattus norvegicus was 6.9.

Regarding `Cc1nc(-c2cccnc2)nc(NCCN)c1Cl`, the results for the IC50 in [1] and in assay [2] were 244 µM and 83 µM, respectively. Further, the result in the assay on Hippocampus [4] was inactive. The molecule further gave an inhibition at 100 µM in the assay on Hippocampus [5] of 9%. In addition, the Ratio IC50 in the assay filed under Rattus norvegicus came out at 2.9.

As for `O=S(=O)(CCN1CCN(Cc2ccccc2)CC1)c1ccc(Cl)cc1`, the half-inhibitory concentration (IC50) in assay [1] came to 980 µM; in [2] it was 60 µM. Further, the result with Hippocampus [7] was inactive. Besides, in the assay on Hippocampus [5], the inhibition at 100 µM came to 11%. For the same molecule, the Ratio IC50 in the assay filed under Rattus norvegicus came out at 16.3.

Take `NC(COc1ccccc1)c1ccc2c(c1)OCCO2` (stereo not given): the concentration for half-maximal inhibition (IC50) in assay [1] turned out to be 737 µM; in assay [2], 67 µM. Moreover, the result with Hippocampus [7] was inactive. The molecule also gave an inhibition at 100 µM in the assay with Hippocampus [5] of 20%. Besides, the Ratio IC50 in the assay listed under Rattus norvegicus worked out at 11.

Turning to `COc1ccc2c(CCN)c[nH]c2c1`, the 50% inhibitory concentration (IC50) in assay [1] was determined as 524 µM; in assay [2], 972 µM. The result in the assay on Hippocampus [8] was inactive. This molecule came in with an inhibition at 100 µM in the assay on Hippocampus [5] of 10%.
